Bioassay records: PubChem BioAssay, Broad Institute
SIRT5 inh: sirtuin-5 (human) deacylase inhibition. Q9NXA8. Purified SirT5, succinyl-peptide AMC, trypsin-coupled fluorescence. inhibition, % at 15 µM. 1.1% of 330,000 active. AID 652115; in the data active = inhibition above about 15%
FN deposit inh: fibronectin deposition inhibition; 0.086% of 350,000 active; AH1F fibroblasts, Alexa488-fibronectin deposition fluorescence, overnight; inhibition, % at 12.6 µM;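 active = mean inhibition across replicates of 30% or more, regardless of how many single replicates reach that level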;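 also: positive control wells lacked labelled fibronectin entirely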
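Assay system: AH1F fibroblast monolayer, labelled fibronectin deposition. Amount: 10000 cells per well. Also added: labelled fibronectin 24 nM. Compound: single-point pinned compound. Incubation: cell attachment 1 h, compound and FN exposure overnight. Detection: fluorescence after three HBSS washes, excitation 485 nm, emission 525 nm. Read-out: inhibition of fibronectin deposition signal.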
ERAP1 inh: inhibitors of human ERAP1 aminopeptidase; recombinant ERAP1, Leu-AMC fluorescence, 60 min; inhibition, % at 10.7 µM; 0.15% of 340,000 active; AID 652197;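 active = mean replicate inhibition of at least 30%, or all replicates individually reaching that 30% level; inactive = mean below 30% and not every replicate reaching it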;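 also: 0% = neutral control wells and 100% = L-leucinethiol positive control wells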
Target sequence (Q9NZ08 whole entry, looked up): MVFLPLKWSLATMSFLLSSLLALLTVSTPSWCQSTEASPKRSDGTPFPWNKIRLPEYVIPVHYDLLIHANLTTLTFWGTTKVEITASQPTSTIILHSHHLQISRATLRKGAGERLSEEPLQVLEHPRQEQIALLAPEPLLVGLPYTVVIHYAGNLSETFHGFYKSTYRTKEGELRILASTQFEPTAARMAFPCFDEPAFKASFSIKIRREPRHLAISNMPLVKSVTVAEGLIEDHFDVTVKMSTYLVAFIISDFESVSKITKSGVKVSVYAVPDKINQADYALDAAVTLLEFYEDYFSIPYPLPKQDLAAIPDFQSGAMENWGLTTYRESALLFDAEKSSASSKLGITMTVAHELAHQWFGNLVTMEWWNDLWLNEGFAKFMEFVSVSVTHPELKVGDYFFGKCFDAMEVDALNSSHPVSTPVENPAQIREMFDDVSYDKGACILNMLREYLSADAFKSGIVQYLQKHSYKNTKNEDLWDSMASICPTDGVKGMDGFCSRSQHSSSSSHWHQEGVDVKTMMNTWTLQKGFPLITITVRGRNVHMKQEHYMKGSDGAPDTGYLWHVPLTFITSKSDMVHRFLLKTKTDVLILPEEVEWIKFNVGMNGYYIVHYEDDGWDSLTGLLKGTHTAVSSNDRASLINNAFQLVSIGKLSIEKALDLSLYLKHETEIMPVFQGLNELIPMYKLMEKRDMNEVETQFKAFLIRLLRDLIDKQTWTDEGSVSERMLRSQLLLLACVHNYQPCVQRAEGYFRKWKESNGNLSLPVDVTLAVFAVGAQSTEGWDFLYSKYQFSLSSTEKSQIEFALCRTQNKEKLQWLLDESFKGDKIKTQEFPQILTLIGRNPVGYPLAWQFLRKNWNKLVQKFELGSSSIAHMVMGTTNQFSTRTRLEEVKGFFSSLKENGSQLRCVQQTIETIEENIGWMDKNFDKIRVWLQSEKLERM
FGF22 binding: binders of recombinant human FGF22 by thermal shift; Q9HCT0; SYPRO orange fluorescence; percent of sucrose octasulfate shift, DMSO zero; activity (Tm shift, normalised), % at 9.99 µM; 1.5% of 340,000 active;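 active = mean Tm shift, scaled 0 neutral to 100 positive control, at about 1.3% or above, every replicate too, limit read from the data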
PGC1a acetyl inh: lowers PGC1a acetylation signal in U2OS cells; AlphaScreen anti-acetyl-lysine; with virally co-expressed GCN5 acetyltransferase; inhibition, % at 15.6 µM; 0.17% of 350,000 active;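 active = every replicate shows inhibition of at least 40%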;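 also: 0% = neutral control wells and 100% = positive control wells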
An asterisk follows results filed as active; . = no result shown. Compounds with a hit are over-represented: about 2.2% of the library has one in this group of screens.

SMILES	SIRT5 inh	FN deposit inh	ERAP1 inh	FGF22 binding	PGC1a acetyl inh
CCCC(=O)N1CC2(CN(C(=O)C3CCC3)C2)c2c(n(C)c3cc(OC)ccc23)[C@H]1CO	-4	.	0	0	.
CN1c2ccc(-c3ccccc3)cc2[C@@H]2[C@@H](CCN2C(=O)CN2CCOCC2)[C@@H]1CO	3	30*	-1	0	-8
O=C1CCCCN1CCc1c[nH]c2ccccc12	.	1	.	.	-1
COc1ccc(-c2nc(S(=O)(=O)c3ccccc3)c(N3CCN(C)CC3)o2)cc1	.	-3	2	46*	-5
N#Cc1c(N)n(C2OC(CO)C(O)C2O)c2ncnc(N)c12 (stereo not given)	.	34*	1	43*	.
COc1ccc(CN2C[C@@H](O)COC[C@H]3O[C@H](CC(=O)NCCN4CCCC4)CC[C@@H]32)cc1	21*	2	-3	0	10
NS(=O)(=O)c1cccc(NC(=O)CCN2C(=O)C3CCCCC3C2=O)c1 (stereo not given)	1	33*	-1	0	12
C[C@@H]1CN([C@H](C)CO)C(=O)c2cc(NC(=O)Nc3ccc(C(F)(F)F)cc3)ccc2O[C@H]1CN(C)C(=O)Nc1ccc2c(c1)OCO2	5	.	0	0	2
CC(C)CC#Cc1ccc2c(c1)O[C@@H](CN(C)C(=O)NC1CCCC1)[C@@H](C)CN([C@@H](C)CO)S2(=O)=O	16*	-9	4	0	-10
O=C(COC(=O)CNC(=O)c1ccccc1)NC(=O)NC1CCCCC1	23*	-2	-6	0	-20
CCCCOc1ccc(C(C)NC(=O)C2CCCN(S(=O)(=O)CCC)C2)cc1 (stereo not given)	.	33*	.	.	.
O=C(CCC(=O)OCc1ccc(Br)cc1)Nc1ccccc1	35*	-1	2	0	.
C[C@H]1CN([C@@H](C)CO)S(=O)(=O)c2ccc(C#Cc3ccc(F)cc3)cc2O[C@@H]1CN(C)C(=O)NC1CCCCC1	18*	-4	2	0	11
CNC[C@H]1Oc2ncc(C#Cc3cccc(OC)c3)cc2C(=O)N([C@H](C)CO)C[C@H]1C	-5	.	-3	0	-3
CO[C@H]1CN(C)C(=O)c2cc(NC(=O)c3nc4ccccc4s3)ccc2OC[C@H](C)NC[C@H]1C	1.9*	-3	2	0	-2
CC(C)Cc1ccc(CN2CC[C@@H](NS(=O)(=O)c3ccccc3)C2)cc1	-2.2*	.	0	0	4
CO[C@H]1CN(C)C(=O)c2ccc(NS(=O)(=O)CC(F)(F)F)cc2OC[C@@H](C)N(CC2CCCCC2)C[C@H]1C	-1	-26	0	0	-15
CCC(=O)N1CC[C@@H]2[C@H](CO)Nc3ccc(C#Cc4ccc(OC)cc4)cc3[C@@H]21	17*	1	2	0	7
O=c1c2ccccc2sn1-c1nccs1	-5	38*	-1	1	-6
CCOc1ccc(/C=C/C(=O)Nc2ccc(OC)cc2[N+](=O)[O-])cc1	.	.	.	.	-5
Cc1ccc(C(=O)C2CCN(CC(=O)Nc3nc(C)cs3)CC2)cc1	19*	.	-4	0	-9
OCCC1CN(CCCn2cccn2)CCN1Cc1ccccc1 (stereo not given)	-1	.	7	43*	17
C[C@@H]1CN([C@H](C)CO)C(=O)c2cc(NC(=O)c3ccncc3)ccc2O[C@@H]1CN(C)C(=O)Nc1ccc2c(c1)OCO2	20*	.	-3	0	-9
S=C1NC2=C(CCCC2=C2SCCCS2)C(c2ccccc2)N1 (stereo not given)	0	-17	-5	0	12
COc1ccc(NC(=O)N(C)C[C@@H]2Oc3ccc(NC(=O)CCN4CCOCC4)cc3C(=O)N([C@@H](C)CO)C[C@@H]2C)cc1	-5	-16	2	0	-12
SMILES	SIRT5 inh	FN deposit inh	ERAP1 inh	FGF22 binding	PGC1a acetyl inh
O=C(NN=Cc1ccc([N+](=O)[O-])cc1)c1ccncc1	.	-6	2	44*	-1
COc1ccc(NC(=O)C2Cc3cccc(OC)c3O/C2=N\O)cc1 (stereo not given)	-5	-4	1	0	10
CCSc1nnc(NC(=O)Cc2ccc(OC)cc2)s1	20*	0	1	.	-1
C[C@@H]1CN([C@@H](C)CO)C(=O)c2cc(NC(=O)Nc3ccc(F)cc3)ccc2O[C@H]1CN(C)Cc1ccc(C(F)(F)F)cc1	2	.	-1	0	-6
CCOC(=O)c1sc2nc(C)nc(NCc3ccccc3OC)c2c1C	-3	-6	-1	-1	63*
O=C(C1CCC1)N1CC2(C1)[C@H](c1ccccc1)[C@H](CO)N2Cc1cncnc1	4	-10	-2	.	4
COc1cc(/C=C2\C(=N)N3N=C(S(C)(=O)=O)SC3=NC2=O)ccc1OCCOc1ccc(C)cc1	8	2	0	1	-19
Cc1ccccc1S(=O)(=O)N(C)C[C@H]1OCc2ccccc2-c2c(n(C)c3ccccc23)C(=O)N([C@@H](C)CO)C[C@@H]1C	22*	-9	-1	0	8
COc1ccc2c3c([nH]c2c1)[C@H](CO)N(C(=O)C1CC1)CC31CN(C(=O)c2ccncc2)C1	15*	.	2	0	.
COC(=O)[C@@]12C[C@@H](CC(=O)NCc3cccc(C(F)(F)F)c3)C(=O)N(Cc3ccccc3)C1=CCC(C)(C)C2	.	0	0	42	.
Cc1cc(C)c(C(=O)COC(=O)CN2C(=O)NC3(CCCC3)C2=O)cc1C	.	-5	2	43*	3
CSc1ncc(C(C)=O)c(C)n1	3	-14	-1	2.5*	2
COc1ccccc1-c1cn(CC[C@@H]2CC[C@H](NC(=O)c3cnccn3)[C@H](CO)O2)nn1	7	-25	.	0	1
CC(C)(C)NC(=O)COC(=O)c1ccc(Cl)nc1	-7	-2	3	43*	-13
C[C@H](CO)N1C[C@H](C)[C@@H](CN(C)C(=O)c2ccc3c(c2)OCO3)Oc2cc(/C=C/c3ccccc3)ccc2S1(=O)=O	16*	.	-2	0	-9
C[C@@H]1CN([C@H](C)CO)C(=O)c2c(c3ccccc3n2C)-c2ccccc2CO[C@H]1CN(C)Cc1ccncc1	-7	5	0	0	4
C[C@H]1CN([C@@H](C)CO)C(=O)c2cc(NC(=O)Nc3ccc(C(F)(F)F)cc3)ccc2O[C@H]1CN(C)Cc1ccc2c(c1)OCO2	0	.	-3	0	7
C[C@H](CO)N1C[C@H](C)[C@@H](CN(C)C(=O)NC2CCCCC2)OCCCC[C@H](C)Oc2ccc(NC(=O)C3CCCCC3)cc2C1=O	16*	.	5	1	-8
